Experimental data published in ChEMBL document CHEMBL1949537, “Structure-activity studies on the anti-proliferation activity of ajoene analogues in WHCO1 oesophageal cancer cells” (Eur J Med Chem, 2012).
Activity calls are given as the source filed them. The calls are words filed in the database; no cut-off is given here.

How the values were obtained:
[1] = Antiproliferative activity against human WHCO1 cells after 48 hrs by MTT assay; format: functional, cell-based; conditions: WHCO1, 48 h
How it was run: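 WHCO1 cells (oesophageal SCC line) kept in DMEM with 10% FBS, no antibiotics, 37 °C, 5% CO2. Seeded 2 × 10^3 cells/well, dosed next day at 0.5–200 µM in 0.1% DMSO final; DMSO-only controls. After 48 h, MTT added for 4 h, then SLS/HCl overnight, A595 read. IC50 from variable-slope sigmoidal fit; mean ± SD of three independent determinations.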

WHCO1 [2] = assay: Growth inhibition of human WHCO1 cells at 113 uM after 6 days by Roche xCelligence method; format: functional, cell-based
How it was run: (§1)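 Real-time impedance (xCelligence) of WHCO1 cells seeded at 5000/well. Compound added 24 h after plating in 0.1% DMSO at 34, 100 or 113 µM; DMSO-only controls. Growth then tracked continuously for a further six days. Each curve is the average of three replicates.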

[3] = Induction of cell cycle arrest in human WHCO1 cells assessed as G0/G1 phase cells at 10 uM after 16 hrs by flow cytometry (reference value: 29.2 +/- 5.2%); format: functional
[4] = Induction of cell cycle arrest in human WHCO1 cells assessed as S phase cells at 10 uM after 16 hrs by flow cytometry (reference value: 45.3 +/- 1.9%); format: functional
[5] = Induction of cell cycle arrest in human WHCO1 cells assessed as G2/M phase cells at 10 uM after 16 hrs by flow cytometry (reference value: 25.5 +/- 3.7%); format: functional
WHCO1 [6] = assay: Growth inhibition of human WHCO1 cells at 34 uM after 6 days by Roche xCelligence method; format: functional, cell-based; how it was run: as §1
WHCO1 [7] = assay: Induction of apoptosis in human WHCO1 cells at 10 uM after 16 hrs by Roche cell death ELISA method; format: functional, cell-based
How it was run: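 Quadruplicate wells of 5 × 10^3 WHCO1 cells dosed next day at 10 µM in 0.1% DMSO for 16 h; DMSO-only controls. Cytoplasmic fraction assayed for histone-associated DNA fragments by sandwich ELISA (anti-histone-biotin/anti-DNA-POD, 2 h at room temperature, ABTS 15 min). Absorbance read at 405 and 495 nm.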

WHCO1 [8] = assay: Growth inhibition of human WHCO1 cells at 10 uM up to 2 days by Roche xCelligence method; format: functional, cell-based; conditions: in the assay text read “up to 5 days” for “up to 2 days”
How it was run: (§2)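 xCelligence impedance monitoring of WHCO1 growth: 2500 cells/well, treated 24 h after plating with 10 µM compound in 0.1% DMSO. DMSO-only controls. Growth followed continuously as impedance; the system records for up to seven days.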

WHCO1 [9] = assay: Growth inhibition of human WHCO1 cells at 100 uM after 6 days by Roche xCelligence method; format: functional, cell-based; how it was run: as §1
[10] = Ratio of Z-ajeone IC50 to compound IC50 for human WHCO1 cells; format: functional
[11] = Induction of apoptosis in human WHCO1 cells assessed as caspase 3 activation using Ac-DEVD-AFC as substrate at 25 uM after 24 hrs by fluorimetry relative to control; format: functional
How it was run: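 WHCO1 cells (1.8 × 10^6) seeded in triplicate and dosed next day at 25 µM with 0.1% DMSO for 24 h. Controls received medium or 0.1% DMSO. Lysates captured on anti-caspase-3 coated wells for 1 h at 37 °C, then fluorogenic substrate added. Fluorescence (ex 390/em 505 nm) read at 0 and 120 min at 37 °C; activity is the ΔFU.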

WHCO1 [12] = assay: Growth inhibition of human WHCO1 cells at 10 uM up to 5 days by Roche xCelligence method; format: functional, cell-based; how it was run: as §2

| SMILES | IC50 [1] [µM] | also measured |
| --- | --- | --- |
| CCCSS/C=C/C[S+]([O-])CCC (stereo not drawn) | 24 | – |
| O=c1[nH]cc(F)c(=O)[nH]1 [FLUOROURACIL] | 7.9 | – |
| C=CCSSC=CC[S+]([O-])Cc1ccc(OC)cc1 (mixture of isomers) | 7.4 | – |
| COc1ccc(CSCCCSSCc2ccc(OC)cc2)cc1 | > 200 | growth inhibition (GI) (WHCO1 [2]): inactive |
| C=CCSS/C=C/C[S+]([O-])CCC (stereo not drawn) | 37 | – |
| COc1ccc(C[S+]([O-])CC=CSSCc2ccc(F)cc2)cc1 (mixture of isomers) | 16 | – |
| CCC[S+]([O-])C/C=C\SSC (stereo not drawn) | 26 | – |
| CCCSS/C=C\C[S+]([O-])CCC (stereo not drawn) | 18 | – |
| COc1ccc(CS/C=C\C[S+]([O-])Cc2ccc(OC)cc2)cc1 (stereo not drawn) | > 200 | Activity [3]: 19.5%; Activity [4]: 63.1%; Activity [5]: 17.4%; growth inhibition (GI) (WHCO1 [6]): inactive |
| COc1ccc(CSCC=CSSCc2ccc(OC)cc2)cc1 | 0.7 | Activity [3]: 9.73%; Activity [4]: 15.9%; Activity [5]: 74.4%; growth inhibition (GI) (WHCO1 [6]): Active; Activity (WHCO1 [7]): Active |
| C=CCSS/C=C/C[S+]([O-])CCCO (stereo not drawn) | 27 | – |
| C=CCSSC=CC[S+]([O-])C(C)(C)C (mixture of isomers) | 23 | – |
| C=CCSS/C=C\C[S+]([O-])CCCO (stereo not drawn) | 38 | – |
| C=CCSS/C=C\C[S+]([O-])CCC (stereo not drawn) | 23 | – |
| C=CCSSC=CC[S+]([O-])Cc1ccccc1 (mixture of isomers) | 8.9 | – |
| COc1ccc(CSC=CCSCc2ccc(OC)cc2)cc1 | > 200 | growth inhibition (GI) (WHCO1 [2]): inactive |
| COc1ccc(CSSCCC[S+]([O-])Cc2ccc(OC)cc2)cc1 (stereo not drawn) | 16 | growth inhibition (GI) (WHCO1 [6]): Active |
| C=CCSS/C=C\C[S+]([O-])CC=C (stereo not drawn) [(Z)-Ajoene] | 25 | growth inhibition (GI) (WHCO1 [8]): inactive |
| C=CCSS/C=C/C[S+]([O-])CCCOCc1ccc(OC)cc1 (stereo not drawn) | 18 | – |
| COc1ccc(CSSC=CC[S+]([O-])Cc2ccc(OC)cc2)cc1 (stereo not drawn) | 2.1 | Activity [3]: 8.03%; growth inhibition (GI) (WHCO1 [9]): Active; Activity [4]: 13.5%; Ratio IC50 [10]: 12; fold change (FC) [11]: 3; growth inhibition (GI) (WHCO1 [12]): Active; Activity [5]: 78.6%; Activity (WHCO1 [7]): Active |
| COc1ccc(C[S+]([O-])CC=CSSCc2ccccc2)cc1 (mixture of isomers) | 3.1 | – |
| COc1ccc(CS/C=C/C[S+]([O-])Cc2ccc(OC)cc2)cc1 (stereo not drawn) | > 200 | Activity [3]: 21.5%; Activity [4]: 67%; Activity [5]: 11.4%; growth inhibition (GI) (WHCO1 [6]): inactive |
| C=CCSS/C=C\C[S+]([O-])CCCN1C(=O)c2ccccc2C1=O (stereo not drawn) | 33 | – |
| C=CCSS/C=C/C[S+]([O-])CCCN1C(=O)c2ccccc2C1=O (stereo not drawn) | 68 | – |
| C=CCSS/C=C/C[S+]([O-])CC=C (stereo not drawn) [AJOENE] | 39 | growth inhibition (GI) (WHCO1 [8]): inactive |
| C=CCSS/C=C\C[S+]([O-])CCCOCc1ccc(OC)cc1 (stereo not drawn) | 21 | – |
| CCC[S+]([O-])C/C=C/SSC (stereo not drawn) | 28 | – |
